This sample holds only a part of the variants without activity.
B1: tRNA (parent)
chain: GUUCCGUUGGCGUAAUGGUAACGCGUCUCCCUCCUAAGGAGAAGACUGCGGGUUCGAGUCCCGUACGGAACG

Variants of: B1
Assay: yeast fitness relative to wild type (ratio to wild type); higher = fitter; tRNA-Arg(CCU), competitive growth, 37 C, YPD
Procedure, shortened: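 A pool of Saccharomyces cerevisiae strains, each with a tRNA-Arg(CCU) gene variant at the native genomic locus, was competed in YPD at 37°C for 24 hours across six parallel replicates. The variants had been chemically synthesised at a 3% per-site mutation rate over 69 sites, and gene amplicons before and after competition were read by 100-nucleotide paired-end sequencing. Darwinian fitness relative to wild type rested on changes in genotype frequencies. Genotypes required ≥ 100 starting reads, and estimates < 0.5 were set to 0.5.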

| Variant | yeast fitness |
| --- | --- |
| C34G A42U C61U | ≤ 0.5 |
| C34G G44C C66A | 0.595 |
| C34G U54C | 0.569 |
| C34A A37C G63C | ≤ 0.5 |
| C33U A36G A45C A57U U59C | ≤ 0.5 |
| C33G U54C | 0.519 |
| C33G U54G | ≤ 0.5 |
| C33G U54A | ≤ 0.5 |
| C33U G38A C49U C61A | ≤ 0.5 |
| C33U U47C A57G | ≤ 0.5 |
| C34G A45U | 0.567 |
| C34G G38C A70G | ≤ 0.5 |
| C34A U47A G68A | ≤ 0.5 |
| C34G C46U A57U C60G A65C | ≤ 0.5 |
| C34A A36G U47C | ≤ 0.5 |
| C34A G39A | 0.734 |
| C34G G50C A69U | ≤ 0.5 |
| C34G A37C G44C | ≤ 0.5 |
| C33G U47C G52C C61U | ≤ 0.5 |
| C34A C49U G51C C61U | ≤ 0.5 |
| C33U C49U | 0.849 |
| C33U C49A | 0.638 |
| C34A A37G G41A | ≤ 0.5 |
| C33U C34A A43C | ≤ 0.5 |

| Variant | yeast fitness |
| --- | --- |
| C34A G44C | 0.574 |
| C33U A37U G51C A65U | 0.584 |
| C34A C46U U47A U59G | ≤ 0.5 |
| C33U C46U | 0.708 |
| C33U C46A | 0.821 |
| C33U G67C | 0.839 |
| C33U G67A | 0.776 |
| C34A G44C A70U | 0.54 |
| C33U U47C | 0.713 |
| C34A A42U A65C | ≤ 0.5 |
| C33U A45C U64G | ≤ 0.5 |
| C33U G38A C60G U64C | ≤ 0.5 |
| C34A A40C A42U A65U G67A | ≤ 0.5 |
| C33U C34G A45C C60A | ≤ 0.5 |
| C34A U47A C61G | ≤ 0.5 |
| C34G G48C U59C | 0.712 |
| C33U A42C A65G | 0.58 |
| C33U G41C G68C A69U | ≤ 0.5 |
| C33U G39A G63A | ≤ 0.5 |
| C34A G67A | 0.652 |
| C34G G48C C62U C66G | ≤ 0.5 |
| C33G U59A C60G C61G | ≤ 0.5 |
| C34A G52C C60G | 0.544 |
| C34G G39A A70C | ≤ 0.5 |

| Variant | yeast fitness |
| --- | --- |
| C34A U47C G51A A69U | ≤ 0.5 |
| C33U G58C | 0.635 |
| C34G A57G C61U | ≤ 0.5 |
| C33U A57U U59C | 0.601 |
| C34G A40C | 0.636 |
| C34G A40U | 0.596 |
| C34G G39A G50C | ≤ 0.5 |
| C34G A36U C62U | ≤ 0.5 |
| C34A A57U | 0.529 |
| C34G A40C C62U A69U | 0.573 |
| C34A C46U U47A | ≤ 0.5 |
| C34G G50C C55G | 0.59 |
| C33U A43C C46G | ≤ 0.5 |
| C34G A40G G41U C46G A57U C61U | ≤ 0.5 |
| C34G A40U A43C C49G G50A C60U | ≤ 0.5 |
| C34A A42U G58A C62U G63A | ≤ 0.5 |
| C34G G50A U59A | ≤ 0.5 |
| C33U A37G C49U A57U | ≤ 0.5 |
| C34G C55U G58A | ≤ 0.5 |
| C33U A37U C61U | ≤ 0.5 |
| C34G G50C | ≤ 0.5 |
| C34G G38C A40U G48C C49G | ≤ 0.5 |
| C33U A43G | 0.672 |
| C34G G67C | 0.604 |

| Variant | yeast fitness |
| --- | --- |
| C33U C55U C60U | ≤ 0.5 |
| C34G A65U C66A | ≤ 0.5 |
| C34G A65U A70G | ≤ 0.5 |
| C34A A42C U59A G67C | ≤ 0.5 |
| C33U G50C A70U | ≤ 0.5 |
| C34G C49G C61U A69G | 0.567 |
| C33U C62U | 0.717 |
| C34G C55A C66U | ≤ 0.5 |
| C33U A40C C60G | ≤ 0.5 |
| C34A C61G G68C | 0.538 |
| C33U C49U G51C | 0.512 |
| C34A U35C | 0.519 |
| C34A G50A C61G | ≤ 0.5 |
| C34A C55A | 0.566 |
| C33U A36G C55U A69C | ≤ 0.5 |
| C34G A42G C49A | ≤ 0.5 |
| C34A C49A U59G | 0.654 |
| C34A U54C | 0.566 |
| C33U A43C G48A G63C | ≤ 0.5 |
| C34G G38C G68C | 0.582 |
| C33U G52C G56C | ≤ 0.5 |
| C34G A36G G52A C66U | ≤ 0.5 |
| C33U G41A C61G | ≤ 0.5 |
| C34G C55G U59C C60U | ≤ 0.5 |

| Variant | yeast fitness |
| --- | --- |
| C33U G50C A57C | 0.623 |
| C33U A42G | 0.622 |
| C33U A42U | 0.729 |
| C34A G38C A43U G68A | ≤ 0.5 |
| C33U A43G C62G | ≤ 0.5 |
| C34G A37U C49G A57G A65G C66U | ≤ 0.5 |
| C34A A42U | 0.618 |
| C34A A42C | 0.818 |
| C33U G58C C62A C66G | ≤ 0.5 |
| C34G C66U | 0.634 |
| C33U A37U C60G A69C | ≤ 0.5 |
| C33U A45C | 0.703 |
| C34A G56C G58A G63C A65U | ≤ 0.5 |
| C34G A43U | 0.625 |
| C34G A43C | 0.594 |
| C34G A40G C46G C49A C66A A69U | ≤ 0.5 |
| C33U G68A | 0.679 |
| C34G G48A | 0.662 |
| C34G G39C U53G G56A | ≤ 0.5 |
| C34G A42U G68C | ≤ 0.5 |
| C34A G52A | 0.741 |
| C34A G52C | 0.721 |
| C33U A36G G39A G44A C55G U59C | ≤ 0.5 |
| C34G A45C A57C A65G | ≤ 0.5 |

| Variant | yeast fitness |
| --- | --- |
| C34A C49A G51C | 0.591 |
| C33U A42C C46A | ≤ 0.5 |
| C33U C34G C62A | ≤ 0.5 |
| C33G U47C C62A | 0.601 |
| C34A A36G A65C G68C | ≤ 0.5 |
| C34A G44C G68A | ≤ 0.5 |
| C33U A36G | 0.662 |
| C33U U53C | 0.574 |
| C34G C46U C49U | ≤ 0.5 |
| C34A U35A C49A C55U | ≤ 0.5 |
| C34G A43U C49A | 0.737 |
| C33U C34A A36G A42U | 0.73 |
| C34A C49U G58C | ≤ 0.5 |
| C33U A37U C62U | ≤ 0.5 |
| C34G A37G | 0.725 |
| C34A A37U U54C | 0.542 |
| C34A G44A C46U G68A | 0.56 |
| C34G G48C C66U | 0.562 |
| C34A A42C A45U A65U | ≤ 0.5 |
| C33U G38A | 0.866 |
| C34A A36U C55G C66A | ≤ 0.5 |
| C34G G63A | 0.633 |
| C34A C62G | 0.675 |
| C34G C49A U59G | 0.547 |

| Variant | yeast fitness |
| --- | --- |
| C34G A69C | 0.589 |
| C34G A69U | 0.631 |
| C34G U59G | 0.534 |
| C34G U59A | 0.538 |
| C33U U64A | 0.677 |
| C34G G44U C49G C61U A69G | ≤ 0.5 |
| C34A U64A | 0.783 |
| C34G A37C G38A C66U | ≤ 0.5 |
| C34A A36C C46A | ≤ 0.5 |
| C33U A42C C62A | ≤ 0.5 |
| C33U G41C C55A A69C | ≤ 0.5 |
| C34A G51A C61G A69U | 0.606 |
| C33U G48C | 0.778 |
| C34G A37U C62A | ≤ 0.5 |
| C33U A43U G44A C49G G50C C61U C66U | ≤ 0.5 |
| C34A A69C | 0.752 |
| C34A A69U | 0.858 |
| C33U A69U | 0.788 |
| C34A U47C A57G A65U | ≤ 0.5 |
| C33U A40U C66U | ≤ 0.5 |
| C33U G41C A45C | 0.621 |
| C34G G39A C49G C61U | ≤ 0.5 |
| C34A C46U C61G | ≤ 0.5 |

— the RNAGym collection of RNA variant scans (doi:10.1126/science.aae0568)
